Results on 1 compound are retold here after ChEMBL document CHEMBL4364341, “Radiosensitization of Head and Neck Squamous Cell Carcinoma (HNSCC) by a Podophyllotoxin” (ACS Med Chem Lett, 2019).

Structures are written as SMILES. The source made the active and inactive calls. No cut-off for these calls is given here.

The subject of assay [1] is SCC-25. The experiment in a line: Synergistic antiproliferative activity against human SCC25 cells assessed as reduction in colony formation unit followed by irradiation with 5 Gy IR and measured after 10 to 14 days by crystal violet staining based assay. It counts as functional, cell-based.
In assay [2] the test system is FaDu. Kind of assay: Synergistic antiproliferative activity against human FADU cells assessed as fractional inhibition at 0.005 uM preincubated for 1 hr followed by irradiation with 5 Gy IR and measured after 6 days by MTT assay (reference value: 0.097). It is filed as functional. A digest of the protocol: (§1)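 FaDu or SCC-25 cells were grown in DMEM with 10% FBS at 37 °C and 5% CO2. They were seeded at 1000 cells/well in 96-well plates for 24 h, then dosed with compound (fresh DMSO stock diluted in medium) or vehicle. After 1 h, X-rays were given with a sliding 5 mm lead shield, so one plate held 0, 2.5, 5 and 10 Gy columns. After 6 days, MTT (0.5 mg/mL, 45 min) was added, then DMSO, and A570 was read. Values were normalised to the unirradiated vehicle control. Fractional inhibition = 1 − surviving fraction.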

Assay [3] concerns FaDu. Kind of assay: Synergistic antiproliferative activity against human FADU cells assessed as fractional inhibition at 0.05 uM preincubated for 1 hr followed by irradiation with 10 Gy IR and measured after 6 days by MTT assay (reference value: 0.388). It is filed as functional. A digest of the protocol: as §1
(Tetrazolium dyes change colour on reduction, which living cells bring about.)

For assay [4], the system named is FaDu. The experiment in a line: Synergistic antiproliferative activity against human FADU cells assessed as combination index at 0.005 uM preincubated for 1 hr followed by irradiation with 10 Gy IR and measured after 6 days by MTT assay. It is filed as functional. Summed up: (§2)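 Combination index was calculated by the Chou–Talalay median-effect method from the 6-day MTT viability data of the single-plate compound/X-ray (2.5, 5, 10 Gy) design. CI < 1 denotes synergy, CI = 1 additivity and CI > 1 antagonism.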

Assay [5] deals with FaDu. The experiment in a line: Synergistic antiproliferative activity against human FADU cells assessed as combination index at 0.05 uM preincubated for 1 hr followed by irradiation with 10 Gy IR and measured after 6 days by MTT assay. It is filed as functional. Summed up: as §2
The subject of assay [6] is SCC-25. Kind of assay: Synergistic antiproliferative activity against human SCC25 cells assessed as fractional inhibition at 5 uM preincubated for 1 hr followed by irradiation with 2.5 Gy IR and measured after 6 days by MTT assay (reference value: 0.011). It counts as functional. A digest of the protocol:
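SCC-25 cells seeded 1000/well in 96-well plates in DMEM/10% FBS and left 24 h. Drug or vehicle added, then after 1 h X-irradiated to 2.5, 5 or 10 Gy on one plate using a shifted lead shield. Plates incubated 6 days, then MTT (0.5 mg/mL, 45 min), DMSO solubilisation, absorbance at 570 nm. Fractional inhibition = 1 − fraction of surviving cells.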

Assay [7] relates to SCC-25. The experiment in a line: Synergistic antiproliferative activity against human SCC25 cells assessed as combination index at 0.05 uM preincubated for 1 hr followed by irradiation with 2.5 Gy IR and measured after 6 days by MTT assay. It counts as functional. Summed up:
(§3)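 SCC-25 cells grown in DMEM with 10% FBS at 37 °C, 5% CO2, seeded 1000 cells/well in 96-well plates and left 24 h. Drug in DMSO, diluted in complete medium, added 1 h before X-irradiation. A movable 5 mm lead shield gave 0, 2.5, 5 or 10 Gy on one plate. After 6 days, MTT readout at 570 nm. Combination index by Chou–Talalay from viability data.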

For assay [8], the system named is SCC-25. Kind of assay: Synergistic antiproliferative activity against human SCC25 cells assessed as combination index at 5 uM preincubated for 1 hr followed by irradiation with 5 Gy IR and measured after 6 days by MTT assay. It is filed as functional. Summed up: as §3
The subject of assay [9] is SCC-25. The experiment in a line: Synergistic antiproliferative activity against human SCC25 cells assessed as combination index at 0.5 uM preincubated for 1 hr followed by irradiation with 10 Gy IR and measured after 6 days by MTT assay. It counts as functional. Summed up: as §3
The subject of assay [10] is FaDu. The experiment in a line: Synergistic induction of cell cycle arrest in human FADU cells assessed as decrease in accumulation at G0/G1 phase at 0.5 uM followed irradiation with 5Gy IR incubated for 24 hrs by propidium iodide staining based flow cytometry. It is filed as functional. Summed up: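 FaDu or SCC-25 cells, untreated, given 5 Gy IR, drug, or drug plus 5 Gy. Cell-cycle distribution by propidium iodide staining and flow cytometry at 6 h and 24 h after treatment. G0/G1, S and G2/M fractions compared with control by t test.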

Assay [11] concerns SCC-25. Kind of assay: Induction of cell cycle arrest in human SCC25 cells at 0.5 uM by propidium iodide staining based flow cytometry. It counts as functional. A digest of the protocol: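 Cell-cycle distribution was measured by propidium iodide staining and flow cytometry. Readings were taken 6 and 24 h after compound alone, 5 Gy IR alone, or the combination, against control.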

Assay [12] has as its system FaDu. Kind of assay: Synergistic induction of apoptosis in human FADU cells at 0.5 uM followed irradiation with 5Gy IR incubated for 48 hrs by annexin V FITC and propidium iodide staining based flow cytometry. It counts as functional. Summed up:
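FaDu or SCC-25 cells, untreated, given 5 Gy IR, drug, or both. Apoptotic cells measured by annexin V flow cytometry 48 h after treatment. Percentage compared with control by t test.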

Assay [13] has as its system FaDu. The experiment in a line: Inhibition of cell migration in human FADU cells at 0.5 uM incubated for 12 and 24 hrs by microscopic analysis. It is filed as functional, cell-based. Summed up: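 Scratch assay: 10^5 cells/well were grown to confluence in 12-well plates, with mitomycin C to block proliferation. Cells were treated with compound for 24 h, with or without 5 Gy IR, then scratched with a pipette tip, washed with PBS and given fresh medium. Imaging was at 0, 6, 12 and 24 h. % migration = gap decrease relative to the 0 h gap.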

Assay [14] concerns FaDu. The experiment in a line: Induction of cell cycle arrest in human FADU cells assessed as decrease in CDK1 at 0.5 uM incubated for 48 hrs by immunoblot analysis. It counts as functional, cell-based. Summed up:
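FaDu cells received compound at 0.5 μM, 5 Gy IR, or both. After 48 h, lysates were immunoblotted for NRF2, cyclin B1, CDK1, Bax and Bcl-2. Membranes were then stripped and reprobed for β-actin as the loading control.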
(In western blotting, separated proteins are transferred to a membrane and probed.)

Assay [15] deals with T1, Nuclear factor erythroid 2-related factor 2 (Homo sapiens) (UniProt Q16236).
T1 sequence (whole entry): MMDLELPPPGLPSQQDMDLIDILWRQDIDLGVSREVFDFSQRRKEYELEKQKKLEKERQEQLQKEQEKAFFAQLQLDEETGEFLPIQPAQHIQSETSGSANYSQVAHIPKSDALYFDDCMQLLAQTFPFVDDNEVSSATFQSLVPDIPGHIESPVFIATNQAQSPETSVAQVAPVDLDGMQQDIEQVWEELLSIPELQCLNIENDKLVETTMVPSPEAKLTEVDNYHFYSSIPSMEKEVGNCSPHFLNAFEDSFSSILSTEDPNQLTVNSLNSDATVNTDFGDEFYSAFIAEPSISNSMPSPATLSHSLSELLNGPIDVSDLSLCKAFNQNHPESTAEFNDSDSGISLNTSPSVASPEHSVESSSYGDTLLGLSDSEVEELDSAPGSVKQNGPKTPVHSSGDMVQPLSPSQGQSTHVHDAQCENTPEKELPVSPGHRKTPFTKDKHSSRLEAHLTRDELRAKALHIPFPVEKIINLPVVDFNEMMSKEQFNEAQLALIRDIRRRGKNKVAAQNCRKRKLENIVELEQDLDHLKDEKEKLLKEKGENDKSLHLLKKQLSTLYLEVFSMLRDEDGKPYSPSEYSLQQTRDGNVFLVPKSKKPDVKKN
The experiment in a line: Synergistic inhibition of Nrf2 in human FADU cells at 0.5 uM followed by irradiation with 5 Gy IR incubated for 48 hrs by immunofluorescence analysis. It is filed as cell-based.

For the compound `COc1ccc2c(c1)N(CCO)C1=C(C(=O)OC1)C2c1ccccc1` (stereo not given), in the assay with SCC-25 [1], the inhibition result is “Dose-dependent effect”. In addition, the “fractional inhibitory concentration index (FICI)” value in the assay on FaDu [2] stood at 0.136; with FaDu [3] it was 0.452; with SCC-25 [6], 0.531. The CI is reported as 0.856 in the assay on FaDu [4]; 0.572 with FaDu [5]; 0.835 with SCC-25 [7]; 0.652 in the assay with SCC-25 [8]; 0.663 in the assay with SCC-25 [9]. The outcome in the assay with FaDu [10] and in the assay on FaDu [14] was Active. The outcome in the assay on SCC-25 [11] was inactive. The “fold change (FC)” value in the assay with FaDu [12] is recorded as 3. Besides, the inhibition result in the assay on FaDu [13] is “inactive”. The inhibition result in [15] is “Active”.
